# From PubChem BioAssay
# Ecoli rRNA inh – selective bacterial rRNA inhibition in E. coli. E. coli WT GFP vs humanized-ribosome RFP mutants, fluorescence, 24 h; stronger effect = lower value; DMSO median 0, no signal -100. GFP signal change (wild-type ribosome), % (concentration not given with the values). actives 1.6% (n = 350,000);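 active = significant combined selectivity score with lowered wild-type GFP, culture density cut under 30%, mutant RFP and density less affected; inactive = any of these conditions unmet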
# ERAP1 inh – blocks human ERAP1 aminopeptidase activity; inhibition, % at 10.7 µM; AID 652197; recombinant ERAP1, Leu-AMC fluorescence, 60 min; actives 0.15% (n = 340,000); Q9NZ08;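 active = mean replicate inhibition of at least 30%, or all replicates individually reaching that 30% level; inactive = mean below 30% and not every replicate reaching it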;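 also: 0% = neutral control wells and 100% = L-leucinethiol positive control wells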
# SIRT5 block – inhibitors of human sirtuin-5 desuccinylase; Purified SirT5, succinyl-peptide AMC, trypsin-coupled fluorescence; inhibition, % at 15 µM; actives 1.1% (n = 330,000); in the data active = inhibition above about 15%
# Target sequence (Q9NXA8 whole entry, looked up): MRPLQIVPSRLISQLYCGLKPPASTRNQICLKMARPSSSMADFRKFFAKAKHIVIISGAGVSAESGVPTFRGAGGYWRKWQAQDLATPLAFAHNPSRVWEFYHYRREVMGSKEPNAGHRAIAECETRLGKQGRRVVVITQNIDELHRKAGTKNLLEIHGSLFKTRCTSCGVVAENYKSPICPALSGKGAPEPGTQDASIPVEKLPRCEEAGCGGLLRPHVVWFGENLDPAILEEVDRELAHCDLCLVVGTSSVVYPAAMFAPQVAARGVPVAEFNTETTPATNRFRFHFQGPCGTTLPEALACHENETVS
# S100A4 MyoIIA – inhibitors of human S100A4 binding to myosin IIA peptide; AID 652163; actives 0.14% (n = 360,000); inhibition, % at 10.7 µM; S100A4/TAMRA-MyoIIA peptide fluorescence polarization;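 active = mean inhibition of at least 70% across replicates, with every replicate also reaching that level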
# Target sequence (P26447 whole entry, looked up): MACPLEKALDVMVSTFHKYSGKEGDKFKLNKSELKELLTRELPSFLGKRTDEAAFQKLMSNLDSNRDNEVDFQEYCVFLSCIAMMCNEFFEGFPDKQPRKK
#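 Material: S100A4 monomer protein | Medium: HEPES pH 7.2 with CaCl2, KCl, NaCl, DTT, Triton | Reagent: Labelled myosin peptide probe, 5 nM | Doses: One dose per compound | Times: 5 min incubation before reading | Benchmarks: Neutral control DMSO, positive control TFP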
# E-sel inducer – E-selectin induction on HUVECs | P16581 | HUVEC E-selectin immunofluorescence imaging; normalized: neutral wells 0, TNF-alpha wells 100 | activation, % at 7.58 µM | actives 0.37% (n = 260,000) | AID 686992;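 active = mean E-selectin-positive cell signal at least 10% of the positive control, reached in at least 60% of replicates, without over 20% cell loss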
#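 Material: HUVEC primary endothelial cells; Amount: 3,000 cells per well; Dosing: single concentration; Medium: EGM-2 growth medium on 0.1% gelatin-coated wells; Read-out basis: percent E-selectin-positive cells; Signal: immunofluorescence imaging; Control set: TNF-alpha, DMSO.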
# AF4-AF9 inh – blocks AF4 peptide binding to human AF9; actives 0.47% (n = 350,000); AID 651704; AlphaScreen, biotin-AF4 peptide binding to FLAG-AF9; inhibition, % at 10 µM; P42568;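 active = every replicate reaching a set inhibition limit, whatever the replicate mean, cut at about 25% in these data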;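 also: 0% = plate neutral control median and 100% = total signal loss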
# Active calls of the source: *; x = not tested or not shown. Only some compounds are listed: those with a hit (about 3.4% of all), similar ones and a draw of the others.
SMILES,Ecoli rRNA inh,ERAP1 inh,SIRT5 block,S100A4 MyoIIA,E-sel inducer,AF4-AF9 inh
CC(=O)N1C[C@@H]2[C@H](c3ccccc31)[C@H](CO)N2S(=O)(=O)c1ccccc1,0,0,-3,-9,0,2
C[C@@H]1CN([C@@H](C)CO)C(=O)Cc2cc(NS(=O)(=O)c3ccc(Cl)cc3)ccc2O[C@@H]1CN(C)S(=O)(=O)c1ccc(F)cc1,1,1,5,-6,0,1
COc1ccc(/C=N/NC(=O)c2ccco2)cc1Cn1nc(C)c([N+](=O)[O-])c1C,12,-1,x,10,0,0
O=C1CN(S(=O)(=O)Cc2ccccc2)C[C@H]2[C@H](c3ccc(C#Cc4cccnc4)cc3)[C@H](CO)N12,-1,3,-1,-30,0,0
COc1ccc(-c2csc(CCn3nc(C)cc3C)n2)cc1,-21*,-2,-1,-2,x,-22
COc1ccc(NS(=O)(=O)c2cccc(NC(=O)c3ccc(Cl)nc3)c2)cc1,-25*,-5,-4,-6,x,2
O=C(c1ccco1)N1CCc2ccccc21,8,-3,12,1,x,-3
O=C(NCC(F)(F)F)[C@@H]1[C@@H](CO)[C@@H]2Cn3c(cccc3=O)[C@@H]2N1Cc1cccc(F)c1,11,3,16*,17,0,-1
O=C(Cc1csc(NC(=O)Nc2ccc(Cl)cc2)n1)NCc1cccnc1,-32*,2,-2,-4,0,0
CCNC(=O)Nc1ccc2c(c1)C(=O)N(C)[C@H]1CC[C@H](CC(=O)NC3CCCCC3)O[C@H]1CO2,4,-1,-3,5,0,-3
C[C@@H]1CN([C@H](C)CO)C(=O)c2cccc(NC(=O)C3CC3)c2O[C@H]1CN(C)Cc1ccncc1,2,-4,2,8,0,-7
Cc1ccc(C(=O)NCC(=O)N2CCC3(CC2)NCCc2[nH]cnc23)cc1C,13,0,-1,0,x,1
Cc1ccc(S(=O)(=O)N(C)C[C@@H]2Oc3ncc(-c4ccccc4)cc3C(=O)N([C@H](C)CO)C[C@@H]2C)cc1,-6,1,2,2,0,-2
COc1ccc(C(=O)NNC(=O)Cc2ccc(Cl)cc2)cc1,0,x,-1,1,-2,-1
CCCO/N=C1/C(=O)N(c2ccccc2)c2ccccc21,-38*,-3,-2,0,x,16
Clc1nc(NCCc2ccccc2)c2cn[nH]c2n1,-30*,-1,x,-3,-1,3
COc1ccc(NC(=O)Nc2ccc3c(c2)[C@H]2C[C@H](CC(=O)NCc4ccc5c(c4)OCO5)O[C@H](CO)[C@H]2O3)cc1,-4,2,1,-3,0,2
COc1ccc(S(=O)(=O)Nc2ccc3c(c2)C(=O)N([C@H](C)CO)C[C@@H](C)[C@@H](CN(C)S(=O)(=O)c2ccc(Cl)cc2)OCCCC[C@@H](C)O3)cc1,0,0,11,-1,0,-3
O=S(=O)(c1ccc(F)cc1)N1C[C@H]2[C@@H](c3ccccc31)[C@H](CO)N2Cc1ccccc1Cl,-13,3,3,100*,0,4
C[C@H]1CN([C@@H](C)CO)C(=O)CCCn2cc(nn2)CO[C@H]1CN(C)C(=O)CCCN(C)C,-5,2,1,-8,0,-3
O=C(N[C@H]1CC[C@H](CC(=O)N2CCOCC2)O[C@@H]1CO)c1ccccn1,3,2,2,-6,0,0
COc1ccc(Nc2nnc(-c3ccc(C(N)=O)cc3)c3ccccc23)cc1,-38*,0,-1,3,0,4
CC(C)c1cn(CC[C@@H]2CC[C@@H](NS(=O)(=O)Cc3ccccc3)[C@H](CO)O2)nn1,0,1,3,5,0,-2
Cc1ccc(S(=O)(=O)N(C)C[C@H]2OCCCC[C@H](C)Oc3ccc(NS(=O)(=O)c4ccccc4)cc3C(=O)N([C@H](C)CO)C[C@@H]2C)cc1,-5,2,3,97*,1,1
COc1ccc(S(=O)(=O)Nc2ccc3c(c2)CC(=O)N([C@H](C)CO)C[C@H](C)[C@H](CN(C)C(=O)NC2CCCCC2)O3)cc1,7,-1,3,13,76*,-1
SMILES,Ecoli rRNA inh,ERAP1 inh,SIRT5 block,S100A4 MyoIIA,E-sel inducer,AF4-AF9 inh
Nc1nc(NCc2ccco2)nc(Nc2ccccc2)c1[N+](=O)[O-],x,-2,-7,-4,x,1
CCc1cccc(C)c1N=Cc1c(O)c2ccccc2oc1=O,-24*,0,-4,-4,x,4
Cc1ccc(N2C(=O)c3ccccc3[C@](C)(C(=O)O)[C@@H]2c2ccc(CO)cc2)nc1,x,-1,5,-13,x,-2
C[C@H]1CN([C@@H](C)CO)C(=O)c2c(c3ccccc3n2C)-c2ccccc2CO[C@H]1CN(C)Cc1ccc(Cl)c(Cl)c1,1,4,-12,-1,-3,1
CC(=O)NC[C@H]1[C@H](c2ccccc2)[C@H](CO)N1C(=O)Cc1ccncc1,1,x,x,x,0,x
C[C@@H]1CN([C@@H](C)CO)C(=O)Cc2cc(NC(=O)Cc3cn(C)c4ccccc34)ccc2O[C@H]1CN(C)S(=O)(=O)c1cn(C)cn1,0,-1,-3,6,0,2
Cc1cc(C(=O)CSc2nc3ccccc3[nH]2)c(C)n1Cc1ccco1,-34*,-1,x,0,0,-3
COc1cc(C(=O)Nc2nc(-c3cccs3)cs2)cc(OC)c1OC,-30*,-1,-3,-5,x,5
COc1ccc(-c2nc(N3CCN(C)CC3)sc2-c2ccc(OC)cc2)cc1,-47,-1,-3,2,x,34*
CNc1nc(-c2ccc(OC)cc2)c(-c2ccc(OC)cc2)s1,-3,x,-1,-2,0,-1
Cn1c(C(=O)Nc2ccc3c(c2)OCCO3)cc2sccc21,-32*,-1,-3,3,x,-34
c1ccc(SCc2nc3ccccc3s2)nc1,-23*,1,-4,-2,0,-5
C[C@H]1CN([C@@H](C)CO)C(=O)Cc2cc(NS(=O)(=O)c3ccc(Cl)cc3)ccc2O[C@@H]1CN(C)Cc1ccc(Cl)c(Cl)c1,0,-2,15*,-7,0,-1
